Values after ≈ are worked out from the molar mass of the structure shown.
Experiments:
TMV [1] = test: Anti-TMV inactivation; type: in vivo; details: Tobacco mosaic virus, read-out: EC50 of inactivation effect activity
In short: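 TMV was mixed with test compound for 0.5 h. The mixture was rubbed onto the right half-leaf of tobacco plants, and the left half received the same virus dose alone. Lesions were counted 3–4 days later. Inhibition (%) was calculated from lesion numbers versus the blank-control half. Three repeats; ribavirin positive control.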

TMV [2] = test: Anti-TMV curative activity in vivo, half-leaf method; set-up: species or system tobacco mosaic virus; details: against TMV in vivo at 500 mg/L (500 μg/mL); average of three replicates ± SD
In short: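 Five-leaf-stage tobacco plants were dusted with emery and rub-inoculated with TMV. After 0.5 h the emery was rinsed off with water and the leaves left to dry. Test compound solution went on the left half-leaf and blank solution on the right. Lesions were counted per half 3–4 days later, and inhibition (%) was calculated from treated versus blank counts. Three repeats; ribavirin positive control.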

[3] = biological target: T1, TMV-coat protein (TMV-CP) (Tobacco mosaic virus, UniProt P69687); test: Microscale thermophoresis; type: binding
T1 sequence (P69687 2-159 limits assumed): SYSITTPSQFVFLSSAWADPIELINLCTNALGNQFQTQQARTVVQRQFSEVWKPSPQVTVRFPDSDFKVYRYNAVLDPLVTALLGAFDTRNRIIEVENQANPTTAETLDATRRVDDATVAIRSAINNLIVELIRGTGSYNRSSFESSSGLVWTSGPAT
In short: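 Test compound binding to TMV coat protein was measured by microscale thermophoresis to give a dissociation constant (Kd). Ningnanmycin and ribavirin served as positive controls. Each test was repeated three times.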

- EC50 (TMV [1]): 138 ± 4.2 µg/mL (≈ 566 µM)
- Kd [3]: 223 ± 66.2 µM
SMILES: NC(=O)c1ncn([C@@H]2O[C@H](CO)[C@@H](O)[C@H]2O)n1 [ribavirin]
- curative effect activity (TMV [2]): 49.3 ± 7.5%

Source: PMC7424737 (ACS Omega, 2020)
